From ChEMBL document CHEMBL4823330, “Piperazinyl Bicyclic Derivatives as Selective Ligands of the α2δ-1 Subunit of Voltage-Gated Calcium Channels” (ACS Med Chem Lett, 2021)
The source made the active and inactive calls. The rule behind the calls is not given here.

Key:
[1] = target: T1, Voltage-dependent calcium channel subunit alpha-2/delta-1 (Homo sapiens, UniProt P54289); assay: Displacement of [3H]-gabapentin from human Cav alpha2delta1 expressed in CHO-K1 cell membranes incubated for 60 mins by scintillation counting method; parameters: species or system Membrane
Summary of the method: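 Radioligand binding with [3H]-gabapentin on α2δ-1-enriched membranes from CHO-K1 cells expressing human Cav2.2/β3/α2δ1. Compounds were first screened at 10 μM. Ki was calculated for those giving more than 50% inhibition. Values are mean ± SD of two determinations.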

CYP3A4 = CYP3A4 (Homo sapiens, UniProt P08684); assay: Inhibition of recombinant CYP3A4 (unknown origin) using BFC as substrate at 1 uM measured after 30 mins in presence of NADPH generating system by fluorescence assay relative to control; format: ADME; details: recombinant CYP3A4, probe BFC
Summary of the method: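 Recombinant human CYP3A4 incubated with test compound at 1 μM. 7-Benzyloxy-4-trifluoromethylcoumarin (BFC) was the probe substrate, with fluorescence read-out, reported as percent inhibition.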

[2] = Lipophilicity, logP of compound; format: physicochemical; details: octanol/water
[3] = Lipophilicity, logD of compound at pH 7.4; format: physicochemical; details: buffer
CYP1A2 = CYP1A2 (Homo sapiens, UniProt P05177); assay: Inhibition of CYP1A2 (unknown origin) at 1 uM relative to control; format: ADME
Summary of the method: (§1)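 Recombinant human CYP isoforms (1A2, 2C9, 2C19, 2D6) were each tested with compound at 1 μM. Read-out is percent inhibition.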

CYP2C9 = CYP2C9 (Homo sapiens, UniProt P11712); assay: Inhibition of CYP2C9 (unknown origin) at 1 uM relative to control; format: ADME; summary of the method: as §1
CYP2C19 = CYP2C19 (Homo sapiens, UniProt P33261); assay: Inhibition of CYP2C19 (unknown origin) at 1 uM relative to control; format: ADME; summary of the method: as §1
CYP2D6 = CYP2D6 (Homo sapiens, UniProt P10635); assay: Inhibition of CYP2D6 (unknown origin) at 1 uM relative to control; format: ADME; summary of the method: as §1
[4] = Metabolic stability in human liver microsomes assessed as intrinsic clearance per mg protein at 1 uM measured upto 60 mins in presence of NADPH generating system by UPLC-MS/MS analysis; format: ADME, Microsome; details: read-out: CLH
[5] = Metabolic stability in rat liver microsomes assessed as intrinsic clearance per mg protein at 1 uM measured upto 60 mins in presence of NADPH generating system by UPLC-MS/MS analysis; format: ADME, Microsome; details: read-out: CLH
[6] = Metabolic stability in mouse liver microsomes assessed as intrinsic clearance per mg protein at 1 uM measured upto 60 mins in presence of NADPH generating system by UPLC-MS/MS analysis; format: ADME, Microsome; details: read-out: CLH
[7] = target: Voltage-gated inwardly rectifying potassium channel KCNH2 (Homo sapiens, UniProt Q12809); assay: Inhibition of human ERG
[8] = Permeability of compound in human Caco2 cells; format: ADME, cell-based; details: Caco-2, read-out: permeability
[9] = Efflux ratio of permeability in human Caco2 cells; format: ADME, cell-based; details: Caco-2
Mus musculus = assay: Analgesic activity in CD1 mouse model of capsaicin-induced mechanical hypersensitivity assessed as reduction in mechanical hypersensitivity at 20 mg/kg, ip administered 30 mins prior to capsaicin stimulation and measured after 15 mins; format: functional; parameters: scale not given: the % may be the effect or the level left; details: time 45 min, 0.75 h
Summary of the method: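 Male CD1 mice, 8–12 per group, given 20 mg/kg ip alongside vehicle and pregabalin comparator groups. Capsaicin test read out as percentage reduction in capsaicin-induced mechanical hypersensitivity.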

[10] = Cmax in CD1 mouse at 20 mg/kg, ip measured upto 24 hrs by UPLC-MS/MS analysis; format: ADME, organism-based; parameters: route intraperitoneal, dose 20 mg/kg, time <=24; details: in vivo
Summary of the method: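 Male CD1 mice given a single ip dose of 20 mg/kg. Cmax was taken from the plasma concentration profile.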

[11] = AUC(0 to t) in CD1 mouse at 20 mg/kg, ip measured upto 24 hrs by UPLC-MS/MS analysis; format: ADME, organism-based; parameters: route intraperitoneal, dose 20 mg/kg, time <=24; details: in vivo
[12] = Induction of motor coordination impairment in CD1 mouse assessed as latency to fall at 20 mg/kg, ip measured upto 180 mins by rotarod test; format: organism-based; details: in vivo, 3 h
Summary of the method: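 Mice were dosed at 20 mg/kg ip, with vehicle and pregabalin groups run in the same paradigm. Latency to fall from the elevated rotating drum was recorded at 30, 120 and 180 min after administration.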

[13] = target: T1, Voltage-dependent calcium channel subunit alpha-2/delta-1; assay: Displacement of [3H]-gabapentin from human Cav alpha2delta1 expressed in CHO-K1 cell membranes at 10 uM incubated for 60 mins by scintillation counting method relative to control; details: Membrane
Summary of the method: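 Human α2δ-1-enriched membranes from CHO-K1 cells stably expressing human Cav2.2/β3/α2δ1. Test compound at 10 μM competes with [3H]-gabapentin radioligand, and percent inhibition of specific binding is recorded. Compounds exceeding 50% inhibition go on to Ki determination, with Ki values given as the mean of two determinations.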

[14] = target: Sigma non-opioid intracellular receptor 1 (Homo sapiens) (UniProt Q99720); assay: Binding affinity to sigma 1 receptor (unknown origin)
[15] = target: 5-hydroxytryptamine receptor 1A (Homo sapiens) (UniProt P08908); assay: Binding affinity to 5HT1A receptor (unknown origin)
[16] = target: 5-hydroxytryptamine receptor 2B (Homo sapiens) (UniProt P41595); assay: Binding affinity to 5HT2B receptor (unknown origin)
[17] = target: Alpha-1A adrenergic receptor (Homo sapiens) (UniProt P35348); assay: Binding affinity to alpha1A receptor (unknown origin)
[18] = target: Alpha-2A adrenergic receptor (Homo sapiens) (UniProt P08913); assay: Binding affinity to alpha2A receptor (unknown origin)
[19] = target: Sodium-dependent dopamine transporter (Homo sapiens) (UniProt Q01959); assay: Binding affinity to dopamine transporter (unknown origin)
Mu-type opioid receptor = Mu-type opioid receptor (Homo sapiens, UniProt P35372); assay: Binding affinity to mu opioid receptor (unknown origin)
[20] = target: Delta-type opioid receptor (Homo sapiens) (UniProt P41143); assay: Binding affinity to delta opioid receptor (unknown origin)
[21] = target: Kappa-type opioid receptor (Homo sapiens) (UniProt P41145); assay: Binding affinity to kappa opioid receptor (unknown origin)
[22] = target: Histamine H1 receptor (Homo sapiens) (UniProt P35367); assay: Binding affinity to histamine H1 receptor (unknown origin)
[23] = target: Sodium-dependent noradrenaline transporter (Homo sapiens) (UniProt P23975); assay: Binding affinity to norepinephrine transporter (unknown origin)
[24] = target: Sodium-dependent serotonin transporter (Homo sapiens) (UniProt P31645); assay: Binding affinity to serotonin transporter (unknown origin)
Chain of Sodium-dependent serotonin transporter (Homo sapiens) (P31645 whole entry, looked up): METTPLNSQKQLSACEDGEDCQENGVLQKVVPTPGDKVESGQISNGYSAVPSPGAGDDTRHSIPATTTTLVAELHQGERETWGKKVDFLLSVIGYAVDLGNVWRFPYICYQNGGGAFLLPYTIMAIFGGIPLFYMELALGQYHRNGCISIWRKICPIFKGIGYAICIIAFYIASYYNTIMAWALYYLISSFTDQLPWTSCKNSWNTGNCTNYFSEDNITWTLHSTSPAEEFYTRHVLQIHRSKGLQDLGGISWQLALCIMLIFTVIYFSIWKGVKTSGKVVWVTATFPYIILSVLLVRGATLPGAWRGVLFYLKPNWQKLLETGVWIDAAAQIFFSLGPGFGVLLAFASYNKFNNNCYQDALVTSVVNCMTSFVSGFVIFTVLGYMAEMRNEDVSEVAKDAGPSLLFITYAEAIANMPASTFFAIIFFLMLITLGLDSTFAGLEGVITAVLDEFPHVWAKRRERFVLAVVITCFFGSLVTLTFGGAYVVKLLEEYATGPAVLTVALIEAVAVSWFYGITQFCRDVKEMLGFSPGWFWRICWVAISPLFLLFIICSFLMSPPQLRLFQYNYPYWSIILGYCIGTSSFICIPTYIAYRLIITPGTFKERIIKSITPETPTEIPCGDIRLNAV

T1 sequence (P54289 25-956 limits assumed): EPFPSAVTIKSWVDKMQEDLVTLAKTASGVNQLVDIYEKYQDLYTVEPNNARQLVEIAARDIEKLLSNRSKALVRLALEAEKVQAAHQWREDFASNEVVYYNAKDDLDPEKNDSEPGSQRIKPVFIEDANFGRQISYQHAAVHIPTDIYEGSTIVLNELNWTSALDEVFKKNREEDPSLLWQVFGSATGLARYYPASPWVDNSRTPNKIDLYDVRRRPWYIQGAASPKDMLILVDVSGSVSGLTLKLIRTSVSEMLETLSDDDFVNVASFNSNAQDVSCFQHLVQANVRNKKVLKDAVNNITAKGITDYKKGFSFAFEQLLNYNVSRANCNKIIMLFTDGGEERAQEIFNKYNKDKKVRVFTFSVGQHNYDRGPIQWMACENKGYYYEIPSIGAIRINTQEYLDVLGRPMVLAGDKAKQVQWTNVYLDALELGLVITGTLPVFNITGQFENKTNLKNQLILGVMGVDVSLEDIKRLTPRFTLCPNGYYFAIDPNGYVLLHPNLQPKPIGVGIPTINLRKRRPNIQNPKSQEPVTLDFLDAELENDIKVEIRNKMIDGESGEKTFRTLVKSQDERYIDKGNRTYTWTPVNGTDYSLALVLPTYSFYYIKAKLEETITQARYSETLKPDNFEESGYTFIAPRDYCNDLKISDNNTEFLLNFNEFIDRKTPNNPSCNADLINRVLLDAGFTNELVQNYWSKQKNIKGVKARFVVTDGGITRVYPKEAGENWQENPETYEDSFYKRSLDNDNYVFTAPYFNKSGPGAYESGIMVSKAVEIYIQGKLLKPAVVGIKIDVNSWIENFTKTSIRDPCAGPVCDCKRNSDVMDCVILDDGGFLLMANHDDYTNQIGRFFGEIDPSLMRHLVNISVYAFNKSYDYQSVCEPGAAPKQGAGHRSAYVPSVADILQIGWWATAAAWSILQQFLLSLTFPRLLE
T1 sequence (P54289 957-1103 limits assumed): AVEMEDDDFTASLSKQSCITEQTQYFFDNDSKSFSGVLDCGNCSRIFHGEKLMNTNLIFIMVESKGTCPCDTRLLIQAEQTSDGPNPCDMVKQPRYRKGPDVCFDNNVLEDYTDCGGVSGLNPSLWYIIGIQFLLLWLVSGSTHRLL
Chain of CYP3A4 (P08684 whole entry): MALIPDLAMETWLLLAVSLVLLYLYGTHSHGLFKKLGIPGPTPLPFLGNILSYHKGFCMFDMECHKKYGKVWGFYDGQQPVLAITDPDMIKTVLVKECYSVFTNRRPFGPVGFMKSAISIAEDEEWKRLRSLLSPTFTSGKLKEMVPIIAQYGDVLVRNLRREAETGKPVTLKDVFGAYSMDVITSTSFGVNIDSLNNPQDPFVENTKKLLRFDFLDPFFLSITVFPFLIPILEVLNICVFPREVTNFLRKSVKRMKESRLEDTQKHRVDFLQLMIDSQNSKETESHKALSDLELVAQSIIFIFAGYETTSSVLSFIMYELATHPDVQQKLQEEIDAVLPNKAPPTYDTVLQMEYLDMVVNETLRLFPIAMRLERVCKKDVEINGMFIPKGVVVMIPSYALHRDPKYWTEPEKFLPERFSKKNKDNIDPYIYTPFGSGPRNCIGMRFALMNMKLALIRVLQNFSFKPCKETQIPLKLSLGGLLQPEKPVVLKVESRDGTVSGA
Chain of Sodium-dependent noradrenaline transporter (Homo sapiens) (P23975 whole entry): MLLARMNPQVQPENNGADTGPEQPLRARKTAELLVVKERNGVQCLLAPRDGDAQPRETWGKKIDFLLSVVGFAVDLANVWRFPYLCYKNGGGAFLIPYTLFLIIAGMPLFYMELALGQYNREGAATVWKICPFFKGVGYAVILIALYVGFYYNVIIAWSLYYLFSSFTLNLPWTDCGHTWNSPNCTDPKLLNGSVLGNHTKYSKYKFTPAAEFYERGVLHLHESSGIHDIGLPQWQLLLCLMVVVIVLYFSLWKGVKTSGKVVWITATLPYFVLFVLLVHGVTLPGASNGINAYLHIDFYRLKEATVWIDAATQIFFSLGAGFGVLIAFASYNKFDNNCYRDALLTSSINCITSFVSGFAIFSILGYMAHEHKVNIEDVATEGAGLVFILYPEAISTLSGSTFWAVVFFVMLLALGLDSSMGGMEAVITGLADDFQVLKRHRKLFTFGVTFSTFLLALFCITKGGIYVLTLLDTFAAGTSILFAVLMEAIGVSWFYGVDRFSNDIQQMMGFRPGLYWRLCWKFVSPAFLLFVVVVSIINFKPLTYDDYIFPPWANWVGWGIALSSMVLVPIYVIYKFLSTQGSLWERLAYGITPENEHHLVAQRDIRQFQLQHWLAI
Chain of Mu-type opioid receptor (P35372 whole entry): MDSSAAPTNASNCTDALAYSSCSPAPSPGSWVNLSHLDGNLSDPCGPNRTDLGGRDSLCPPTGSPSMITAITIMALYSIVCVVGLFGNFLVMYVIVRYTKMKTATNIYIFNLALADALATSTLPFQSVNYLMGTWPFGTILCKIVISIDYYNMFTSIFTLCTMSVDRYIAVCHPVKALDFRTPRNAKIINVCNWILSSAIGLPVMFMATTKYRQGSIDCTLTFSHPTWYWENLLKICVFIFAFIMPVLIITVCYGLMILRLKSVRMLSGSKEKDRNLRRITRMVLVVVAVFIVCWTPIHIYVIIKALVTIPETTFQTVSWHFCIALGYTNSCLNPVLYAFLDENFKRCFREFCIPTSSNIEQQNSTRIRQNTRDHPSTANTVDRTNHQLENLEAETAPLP
Chain of Alpha-1A adrenergic receptor (Homo sapiens) (P35348 whole entry): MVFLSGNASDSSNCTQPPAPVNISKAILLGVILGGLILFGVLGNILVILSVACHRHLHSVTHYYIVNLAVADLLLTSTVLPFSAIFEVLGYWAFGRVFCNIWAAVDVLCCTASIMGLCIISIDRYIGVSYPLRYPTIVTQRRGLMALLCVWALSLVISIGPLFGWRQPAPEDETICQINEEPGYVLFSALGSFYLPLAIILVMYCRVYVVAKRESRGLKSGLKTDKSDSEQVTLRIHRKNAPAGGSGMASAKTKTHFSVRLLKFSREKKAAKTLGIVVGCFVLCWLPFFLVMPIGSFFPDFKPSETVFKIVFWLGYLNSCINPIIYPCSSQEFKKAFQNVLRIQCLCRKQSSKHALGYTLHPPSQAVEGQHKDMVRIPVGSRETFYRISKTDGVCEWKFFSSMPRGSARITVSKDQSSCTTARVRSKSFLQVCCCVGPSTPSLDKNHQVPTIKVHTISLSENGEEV
Chain of Delta-type opioid receptor (Homo sapiens) (P41143 whole entry): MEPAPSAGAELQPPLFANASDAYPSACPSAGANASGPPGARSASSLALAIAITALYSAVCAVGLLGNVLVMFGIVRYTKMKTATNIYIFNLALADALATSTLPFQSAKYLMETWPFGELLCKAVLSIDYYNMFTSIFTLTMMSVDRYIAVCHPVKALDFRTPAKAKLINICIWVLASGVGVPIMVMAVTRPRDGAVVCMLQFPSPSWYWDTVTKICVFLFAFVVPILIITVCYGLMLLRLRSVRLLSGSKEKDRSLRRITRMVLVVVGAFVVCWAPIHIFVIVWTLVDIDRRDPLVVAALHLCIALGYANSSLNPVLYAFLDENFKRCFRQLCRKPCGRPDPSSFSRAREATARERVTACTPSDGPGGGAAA
Chain of Sodium-dependent dopamine transporter (Homo sapiens) (Q01959 whole entry): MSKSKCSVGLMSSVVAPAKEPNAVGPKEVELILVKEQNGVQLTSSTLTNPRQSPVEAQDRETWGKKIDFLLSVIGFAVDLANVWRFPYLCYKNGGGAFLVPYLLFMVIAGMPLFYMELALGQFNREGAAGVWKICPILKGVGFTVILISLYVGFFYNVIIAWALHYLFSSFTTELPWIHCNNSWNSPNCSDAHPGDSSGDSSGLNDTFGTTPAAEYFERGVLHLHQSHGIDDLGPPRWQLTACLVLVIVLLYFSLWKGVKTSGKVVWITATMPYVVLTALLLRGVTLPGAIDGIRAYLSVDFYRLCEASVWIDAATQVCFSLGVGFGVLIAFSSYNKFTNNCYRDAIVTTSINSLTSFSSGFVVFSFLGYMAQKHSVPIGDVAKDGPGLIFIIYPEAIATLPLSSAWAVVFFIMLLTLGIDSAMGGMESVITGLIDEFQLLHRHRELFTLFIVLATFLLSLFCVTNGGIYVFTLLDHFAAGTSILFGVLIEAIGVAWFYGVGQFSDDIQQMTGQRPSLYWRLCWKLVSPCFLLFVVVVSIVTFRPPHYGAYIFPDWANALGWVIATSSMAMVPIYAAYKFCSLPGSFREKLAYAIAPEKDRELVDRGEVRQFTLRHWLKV
Chain of Sigma non-opioid intracellular receptor 1 (Homo sapiens) (Q99720 whole entry): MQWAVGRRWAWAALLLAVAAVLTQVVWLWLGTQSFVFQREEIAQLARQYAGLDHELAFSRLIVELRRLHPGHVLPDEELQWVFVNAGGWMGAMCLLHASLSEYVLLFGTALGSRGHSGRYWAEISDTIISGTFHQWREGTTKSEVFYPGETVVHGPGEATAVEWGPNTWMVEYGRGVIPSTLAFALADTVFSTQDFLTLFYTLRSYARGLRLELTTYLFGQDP

Row | Structure (SMILES) | Ki [1] [nM] | inhibition at 0.5 h, 1 µM (CYP3A4) [%] | also measured
1 | CCC[C@H](c1nc2ccncc2c(=O)n1CC)N1CCN[C@H](C)C1 | 6 | 46 | logP [2]: 2.22; logD [3]: 0.49; inhibition at 1 µM (CYP1A2): < 50%; inhibition at 1 µM (CYP2C9): < 50%; inhibition at 1 µM (CYP2C19): < 50%; inhibition at 1 µM (CYP2D6): < 50%; microsomal CLint at 1 µM [4]: 2.6 µL/min/mg; microsomal CLint at 1 µM [5]: 3.9 µL/min/mg; microsomal CLint at 1 µM [6]: 4.1 µL/min/mg; IC50 [7]: > 10000 nM; Papp [8]: 4.3 ×10⁻⁶ cm/s; efflux ratio [9]: 5.4; Activity (Mus musculus): 69%; Cmax [10]: 3070 ng/mL; AUC(0-t) at 24 h [11]: 8050 ng·h/mL; Activity [12]: Non-Toxic
2 | CCCC(c1nc2ccc(Br)cc2c(=O)n1CC)N1C[C@@H](C)N[C@@H](C)C1 (stereo partly drawn) | 16 | 95 | 
3 | CCC(c1nc2ccccc2c(=O)n1CCOC)N1CCNCC1 (stereo not drawn) | 1810 | 37 | 
4 | CCC[C@@H](c1nc2ccc(Br)cc2c(=O)n1CC)N1CCN[C@H](C)C1 | > 1000 | 21 | 
5 | COCCn1c(C(CC2CC2)N2C[C@@H](C)N[C@@H](C)C2)nc2ccccc2c1=O (stereo partly drawn) | 413 | 94 | 
6 | CCC[C@H](c1nc2ccc(Br)cc2c(=O)n1CC)N1CCNC(C)(C)C1 | 1580 | 72 | 
7 | CCC[C@H](c1nc2ccc(Br)cc2c(=O)n1CC)N1C[C@@H](C)N[C@@H](C)C1 | 8 | 94 | 
8 | CCCC(c1nc2ccccc2c(=O)n1CC)N1C[C@@H](C)N[C@@H](C)C1 (stereo partly drawn) | 36 | 85 | 
9 | CCCC(c1nc2ccc(C#N)cc2c(=O)n1CC)N1C[C@@H](C)N[C@@H](C)C1 (stereo partly drawn) | 288 | 70 | 
10 | CCC[C@@H](c1nc2ccncc2c(=O)n1CC)N1CCN[C@@H](C)C1 | > 1000 | 44 | 
11 | CCC[C@@H](c1nc2ccc(Br)cc2c(=O)n1CC)N1CCN[C@@H](C)C1 | 479 | 33 | 
12 | CCC(c1nc2ccccc2c(=O)n1CCCOC)N1C[C@@H](C)N[C@@H](C)C1 (stereo partly drawn) | > 10000 |  | inhibition [13]: < 50%
13 | CCCC(c1nc2ccc(NCC)cc2c(=O)n1CC)N1C[C@@H](C)N[C@@H](C)C1 (stereo partly drawn) | 44 | 69 | 
14 | CCCC(c1nc2ccccc2c(=O)n1C)N1C[C@@H](C)N[C@@H](C)C1 (stereo partly drawn) | 73 | 80 | 
15 | CCC[C@H](c1nc2ccc(Br)cc2c(=O)n1CC)N1CCN[C@@H](CC)C1 | 123 | 97 | 
16 | CCCCC(c1nc2ccccc2c(=O)n1CCOC)N1C[C@@H](C)N[C@@H](C)C1 (stereo partly drawn) | 1340 | 97 | 
17 | CCCC(c1nc2cccc(Br)c2c(=O)n1CC)N1C[C@@H](C)N[C@@H](C)C1 (stereo partly drawn) | 66 | 95 | 
18 | CCC[C@H](c1nc2ccc(Br)cc2c(=O)n1CC)N1CCN[C@H](C)C1 | 16 | 51 | Activity [14]: Active; Activity [15]: Active; Activity [16]: Active; Activity [17]: Active; Activity [18]: Active; Activity [19]: Active; Activity (Mu-type opioid receptor): Active; Activity [20]: Active; Activity [21]: Active; Activity [22]: Active; Activity [23]: Active; Activity [24]: Active

Row | Structure (SMILES) | Ki [1] [nM] | inhibition at 0.5 h, 1 µM (CYP3A4) [%] | also measured
19 | CC(C)C[C@H](CN)CC(=O)O [PREGABALIN] |  | 43 | Activity (Mus musculus): 34%; Activity [12]: Toxic
20 | CCC[C@H](c1nc2ccc(Br)cc2c(=O)n1CC)N1CCN[C@@H](C)C1 | 91 | 73 | Activity [14]: Active; Activity [15]: Active; Activity [16]: Active; Activity [17]: Active; Activity [18]: Active; Activity [19]: Active; Ki (Mu-type opioid receptor): 157 nM; Activity [20]: Active; Activity [21]: Active; Activity [22]: Active; Activity [23]: Active; Activity [24]: Active
21 | CCCC(c1nc2c(Br)cccc2c(=O)n1CC)N1C[C@@H](C)N[C@@H](C)C1 (stereo partly drawn) | > 1000 |  | 
22 | CCCC(c1nc2ccccc2c(=O)n1CCOC)N1CCNCC1 (stereo not drawn) | 638 | 67 | 
23 | CCCC(c1nc2ccc(Br)cc2c(=O)n1CC)N1CCNCC1 (stereo not drawn) | 76 | 65 | 
24 | CCCC(c1nc2cc(Br)ccc2c(=O)n1CC)N1C[C@@H](C)N[C@@H](C)C1 (stereo partly drawn) | 15 | 97 | 
25 | CCC[C@H](c1nc2ccncc2c(=O)n1CC)N1CCN[C@@H](C)C1 | 27 | 56 | 
26 | COCCn1c(C(C)N2CCNCC2)nc2ccccc2c1=O (stereo not drawn) | 4900 | 0 | 
27 | COCCn1c(CN2CCNCC2)nc2ccccc2c1=O | > 10000 | 6 | inhibition [13]: < 50%
28 | CCC(c1nc2ccccc2c(=O)n1CCOC)N1C[C@@H](C)N[C@@H](C)C1 (stereo partly drawn) | 761 | 86 | 
29 | CCC[C@@H](c1nc2ccncc2c(=O)n1CC)N1CCN[C@H](C)C1 | > 1000 | 15 | 
30 | CCCC(c1nc2ccccc2c(=O)n1CCOC)N1C[C@@H](C)N[C@@H](C)C1 (stereo partly drawn) | 241 | 94 | 
31 | CCC[C@@H](c1nc2ccc(Br)cc2c(=O)n1CC)N1C[C@@H](C)N[C@@H](C)C1 | 2900 | 88 | 
32 | CCCC(c1nc2ccccc2c(=O)n1Cc1ccco1)N1C[C@@H](C)N[C@@H](C)C1 (stereo partly drawn) | 230 | 99 | 
33 | CCCC(c1nc2ccccc2c(=O)n1Cc1ccccc1)N1C[C@@H](C)N[C@@H](C)C1 (stereo partly drawn) | 4820 | 98 | 
34 | CCCC(c1nc2ccc(-c3ccncc3)cc2c(=O)n1CC)N1C[C@@H](C)N[C@@H](C)C1 (stereo partly drawn) | 38 | 92 | 
35 | CCCC(c1nc2ccc(Br)cc2c(=O)n1CC)N1CCC(NC)CC1 (stereo not drawn) | 436 | 83 | 
36 | CCCC(c1nc2cc(-c3ccncc3)ccc2c(=O)n1CC)N1C[C@@H](C)N[C@@H](C)C1 (stereo partly drawn) | 18 | 97 | 
